Activity calls are given as the source filed them. The rule behind the calls is not given here.
What was measured:
Raji = assay: Antitumor activity against human Raji cells xenografted in NOD/SCID nude mouse assessed as reduction in tumor weight at 1 mg/kg, ip administered once in 2 days for 2 weeks relative to control; format: functional, organism-based
In short: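 NOD/SCID mice were implanted subcutaneously in the underarm with RAJI cells (5 × 10^6 per 100 μL of RPMI 1640 with 10% serum). Tumours reached […] after 1 week, and mice were then randomised. […] Tumour volume was recorded daily and tumour weight at the end.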

Mus musculus [1] = assay: Toxicity in NOD/SCID nude mouse xenografted with human Raji cells assessed as reduction in body weight at 1 mg/kg, ip administered once in 2 days for 2 weeks measured every day during compound dosing; format: organism-based; conditions: in vivo
In short: (§1)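 NOD/SCID mice implanted subcutaneously in the underarm with 5 × 10^6 RAJI cells in 100 μL RPMI 1640 with 10% serum; tumours grown about 1 week, then mice randomized. Body weight recorded daily; organ weights taken at end.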

Mus musculus [2] = assay: Toxicity in NOD/SCID nude mouse xenografted with human Raji cells assessed as reduction in viscera weight at 1 mg/kg, ip administered once in 2 days for 2 weeks measured every day during compound dosing; format: organism-based; conditions: in vivo; in short: as §1

In the case of `COc1cccc2c1C(=O)c1c(O)c3c(c(O)c1C2=O)C[C@@](O)(C(=O)CO)C[C@@H]3O[C@H]1C[C@H](N)[C@H](O)[C@H](C)O1` [DOXORUBICIN], the Activity (Raji) is reported as “Active”, the Activity (Mus musculus [1]) is reported as “Toxic” and the Activity (Mus musculus [2]) is reported as “Toxic”.
